Fewer inactive variants are shown than the library holds. A value given as a limit tells only on which side of the number the result lay.

First the molecules themselves.
B1: tRNA (parent)
chain: CUCUCGGUAGCCAAGUUGGUUUAAGGCGCAAGACUUUAAUUUAUCACUACGAAAUCUUGAGAUCGGGCGUUCGACUCGCCCCCGGGAGAUUUUUUCCUCGAGCAA

Variants of B1 are the subject of this series. In words: nonsense suppression (GFP-seq) (ratio to wild type); higher = more function; SUP4oc tRNA, yeast GFP reporter sort-seq. In outline: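 Nonsense suppression (GFPSEQ) is the median GFP/RFP ratio of each sorting bin, weighted by the variant's estimated share of cells in that bin and expressed relative to the unmutated parent tRNA. Yeast strains carried genome-integrated variants of an ochre-suppressor tRNA from a library with ~3% random mutations, plus a galactose-driven GFP ochre reporter and RFP, and were grown in raffinose/galactose medium containing 80 mg/L adenine. Cells were sorted into GFP/RFP bins, each bin was Illumina-sequenced (phred ≥30), and variants were kept only with ≥100 reads and ≥30 cells.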
For G61C C77G, the nonsense suppression was 0.0296.

As to G61C C77U, the nonsense suppression was 0.0267.

Turning to G61A G73A, the nonsense suppression was found to be 0.202.

Turning to G61C A89C, the nonsense suppression is ≤ 0.026.

On to C56G G78C, for which the nonsense suppression is ≤ 0.026.

As for A62C G78A, the nonsense suppression is ≤ 0.026.

For the variant U57C A87G, the nonsense suppression was determined as 0.0399.

Regarding A54U A60C, the nonsense suppression was found to be 0.279.

In the case of A54U A60U, the nonsense suppression worked out at 0.965.

For U55C U63A C75G, the nonsense suppression came to 0.0265.

With U55A A74C G88A, the nonsense suppression is ≤ 0.026.

As to U58C G61A, the nonsense suppression was 0.0586.

For U58C G61C, the nonsense suppression amounted to 0.0324.

As for U57C G61A, the nonsense suppression was determined as 0.0312.

For the variant U63A C82U, the nonsense suppression was 0.178.

On to U55C U57C, for which the nonsense suppression came to 0.026.

Consider U58C U63C, for which the nonsense suppression is 0.144.

Turning to G59C U63A G66A C68U C72A, the nonsense suppression was ≤ 0.026.

A62C C64G: the nonsense suppression was ≤ 0.026.

C56A G65C: the nonsense suppression was ≤ 0.026.

Take U57C C81U G84U: the nonsense suppression is ≤ 0.026.

With G61A G67A G73C, the nonsense suppression is ≤ 0.026.

On to A60C G85C, for which the nonsense suppression stood at 0.0595.

As for A60U C68U, the nonsense suppression came out at 1.1.

In the case of A62G G67A, the nonsense suppression was ≤ 0.026.

With A60G A74C, the nonsense suppression is 0.0318.

With A60G A74G, the nonsense suppression came out at 0.0684.

As for U55C U76A, the nonsense suppression amounted to 0.15.

For the variant U55A G85C, the nonsense suppression is ≤ 0.026.

With U55G U63A G86C, the nonsense suppression is ≤ 0.026.

Take A54U G69C C81G: the nonsense suppression is ≤ 0.026.

Take U58A G59A U63A G69C U70G: the nonsense suppression is ≤ 0.026.

On to A60U C81U, for which the nonsense suppression is 0.818.

Consider G61U C80U, for which the nonsense suppression was determined as 0.677.

As to U57A U63C, the nonsense suppression stood at 0.0744.

Consider G61C A87U, for which the nonsense suppression amounted to 0.3.

Take G61C A87C: the nonsense suppression was 0.0361.

As to G61C A87G, the nonsense suppression came to 0.247.

In the case of U55A U70C, the nonsense suppression is ≤ 0.026.

Regarding A54C U58A, the nonsense suppression amounted to 0.135.

Turning to A60C C75U, the nonsense suppression was 0.167.

Consider C56A U71A, for which the nonsense suppression was ≤ 0.026.

With G59U A89G, the nonsense suppression is ≤ 0.026.

With G59C C75G, the nonsense suppression was ≤ 0.026.

For the variant A54C G84U, the nonsense suppression worked out at 0.0301.

With A54G C79U, the nonsense suppression is 0.0263.

G61U A62U: the nonsense suppression came to 0.0397.

For G61C G65A C68U, the nonsense suppression is ≤ 0.026.

As for U55C C83G, the nonsense suppression came out at 0.0314.

With U57C A89G, the nonsense suppression is ≤ 0.026.

For U55C C77A, the nonsense suppression amounted to 0.0479.

As for U63A G67A, the nonsense suppression is ≤ 0.026.

Regarding G59U U63C, the nonsense suppression is 0.868.

In the case of U55C G88C, the nonsense suppression was 0.0568.

For A60G U63A, the nonsense suppression was 0.163.

As to A60G C75A, the nonsense suppression came out at 0.976.

Consider G61C U63C, for which the nonsense suppression stood at 0.196.

Turning to G61C U63G, the nonsense suppression came out at 0.12.

Consider G61C C64U C68G G84A, for which the nonsense suppression was ≤ 0.026.

Consider G61C G67A, for which the nonsense suppression stood at 0.0647.

In the case of G61C C75A, the nonsense suppression came to 1.06.

G61C C75G: the nonsense suppression was 1.21.

As for A54C G69C C75U U76G G85C, the nonsense suppression was ≤ 0.026.

As to U63C C75A, the nonsense suppression was 1.04.

On to G61A G84C, for which the nonsense suppression stood at 0.0752.

With U57A A60C, the nonsense suppression came to 0.0859.

On to A60G U71C, for which the nonsense suppression was 0.0362.

Take A60U: the nonsense suppression is 0.984.

Turning to A60G, the nonsense suppression was 1.14.

For A60C, the nonsense suppression came to 0.489.

For U55A G67U, the nonsense suppression is ≤ 0.026.

For the variant A54G G73A, the nonsense suppression worked out at 0.122.

As to G61A C79U, the nonsense suppression is 0.209.

Regarding G61A C79G, the nonsense suppression was ≤ 0.026.

As for A62G G78U, the nonsense suppression was 0.0339.

As for G61C G88U, the nonsense suppression is 0.0792.

Turning to G61C G88A, the nonsense suppression came to 0.0268.

As to A54G G67C, the nonsense suppression was ≤ 0.026.

Take A60C G66C: the nonsense suppression is ≤ 0.026.

For A60U U76C, the nonsense suppression amounted to 1.05.

Turning to G61A G78U, the nonsense suppression is 0.0402.

For the variant U58C G73A, the nonsense suppression was found to be 0.0472.

As to U63A C72U, the nonsense suppression came to 0.133.

As for U57A G84U, the nonsense suppression worked out at 0.0408.

On to G59C A60C U71G G78A, for which the nonsense suppression is ≤ 0.026.

Consider A54U C56G C72A, for which the nonsense suppression is ≤ 0.026.

Regarding A62C C64U G84C, the nonsense suppression was ≤ 0.026.

Consider A54G G61A U76C C77G, for which the nonsense suppression is ≤ 0.026.

With A54C G86C, the nonsense suppression worked out at 0.0725.

Consider G61C G78A C79U, for which the nonsense suppression was ≤ 0.026.

Turning to G59U G88A, the nonsense suppression was ≤ 0.026.

Regarding C56G A62G, the nonsense suppression is ≤ 0.026.

U55C G61A: the nonsense suppression was 0.194.

G61A C80U: the nonsense suppression was 0.232.

For U58C G61U U63C, the nonsense suppression was ≤ 0.026.

As for A54C G73C, the nonsense suppression stood at 0.0591.

For A54U A87G, the nonsense suppression was 0.867.

For A62G G65C, the nonsense suppression was ≤ 0.026.

In the case of A60C A62C A87G, the nonsense suppression is ≤ 0.026.

Turning to U55A U71A, the nonsense suppression is ≤ 0.026.

As to U63A C75G U76C, the nonsense suppression amounted to 1.19.

On to G61A C83A, for which the nonsense suppression came to 0.0363.

Regarding U58A G61A, the nonsense suppression came out at 0.0532.

Regarding U63A G86U, the nonsense suppression was found to be 0.0573.

With G61C G78U, the nonsense suppression was determined as 0.13.

As for A54U U63G, the nonsense suppression is 0.659.

For A54U U63A, the nonsense suppression came out at 0.864.

On to A54U U63C, for which the nonsense suppression came out at 0.798.

Turning to U57A G85A, the nonsense suppression is 0.165.

For U57A G85U, the nonsense suppression came to 0.0736.

G61C C68U: the nonsense suppression amounted to 0.633.

Turning to A60G C81U, the nonsense suppression is 0.0488.

Turning to G61A G66C, the nonsense suppression was ≤ 0.026.

For the variant A54C U71G, the nonsense suppression is ≤ 0.026.

A54C U71C: the nonsense suppression is 0.0406.

For A54C U76C, the nonsense suppression worked out at 0.232.

On to C56A G69A, for which the nonsense suppression is ≤ 0.026.

Regarding G59C A87U, the nonsense suppression was ≤ 0.026.

Consider G59C G66U C83A A87C, for which the nonsense suppression is ≤ 0.026.

As to G59C C68A G88U A89C, the nonsense suppression is ≤ 0.026.

As to A60C G67A, the nonsense suppression was ≤ 0.026.

On to G59U A62C A89G, for which the nonsense suppression is ≤ 0.026.

Consider A60C G61U, for which the nonsense suppression is 0.768.

For U57C U58A A62C, the nonsense suppression was ≤ 0.026.

As for U58C G69A, the nonsense suppression was ≤ 0.026.

A62G C75U C83A: the nonsense suppression is ≤ 0.026.

Regarding G61C G85C, the nonsense suppression came out at 0.045.

As for G59U, the nonsense suppression was determined as 0.116.

Consider U58G G66U C75A, for which the nonsense suppression is ≤ 0.026.

For U57C G73A, the nonsense suppression was determined as 0.0414.

Regarding A62U U71G, the nonsense suppression was ≤ 0.026.

As for A60G A89U, the nonsense suppression turned out to be 0.0291.

As to A60G G85U, the nonsense suppression was 0.138.

As for A60G G85C, the nonsense suppression was determined as 0.119.

On to A60G G85A, for which the nonsense suppression turned out to be 1.16.

Regarding A62U G84C, the nonsense suppression stood at 0.0347.

With G61A G69A, the nonsense suppression stood at 0.0276.

For the variant G61A G69C, the nonsense suppression was 0.0625.

As to A62U G67U G69U, the nonsense suppression was ≤ 0.026.

Consider U55G A74U, for which the nonsense suppression is ≤ 0.026.

Turning to U55A C56A C64A U70C, the nonsense suppression is ≤ 0.026.

As for U58A U70C G86C A89C, the nonsense suppression was ≤ 0.026.

As to U55C G65A, the nonsense suppression was determined as 0.0796.

A60C G84C: the nonsense suppression came to 0.0911.

Take U58A A60C: the nonsense suppression was 0.0508.

Take A62G C83A: the nonsense suppression is ≤ 0.026.

On to G61A U76C, for which the nonsense suppression was 0.775.

Take G61A U76G: the nonsense suppression was 0.0268.

For the variant G61A A87G, the nonsense suppression was determined as 0.197.

G61A A87U: the nonsense suppression stood at 0.181.

In the case of C56U U58C G66U, the nonsense suppression is ≤ 0.026.

In the case of U63A G66U U71A A87G, the nonsense suppression was ≤ 0.026.

For A60U U70C U76C, the nonsense suppression is ≤ 0.026.

Turning to A54U G85C, the nonsense suppression is 0.208.

Regarding A54U G85U, the nonsense suppression came to 1.01.

With U55G U63G U71C G88A, the nonsense suppression was ≤ 0.026.

Take U55G A89U: the nonsense suppression was ≤ 0.026.

Take U55C C79G: the nonsense suppression was 0.035.

Consider U55C C79U, for which the nonsense suppression worked out at 0.183.

As for U57G G78A, the nonsense suppression was 0.0374.

Turning to G61C C72G, the nonsense suppression was determined as 0.0291.

In the case of G59A C75A, the nonsense suppression was found to be 0.717.

As to A60U U71G, the nonsense suppression is ≤ 0.026.

Regarding U55C U58G, the nonsense suppression is ≤ 0.026.

With U57A G78C, the nonsense suppression was ≤ 0.026.

As for A62C G67A, the nonsense suppression is ≤ 0.026.

As for U57A G67U U76C, the nonsense suppression was ≤ 0.026.
